Test results as given in ChEMBL document CHEMBL4130429, “Hydroxytriazole derivatives as potent and selective aldo-keto reductase 1C3 (AKR1C3) inhibitors discovered by bioisosteric scaffold hopping approach” (Eur J Med Chem, 2017).
The source made the active and inactive calls. No cut-off for these calls is given here.

Columns and labels:
[1] = target: T1, Prostaglandin G/H synthase 1 (Ovis aries, UniProt P05979); assay: Inhibition of ovine COX1 assessed as reduction in PGF2alpha production by ELISA
T1 sequence (P05979 whole entry): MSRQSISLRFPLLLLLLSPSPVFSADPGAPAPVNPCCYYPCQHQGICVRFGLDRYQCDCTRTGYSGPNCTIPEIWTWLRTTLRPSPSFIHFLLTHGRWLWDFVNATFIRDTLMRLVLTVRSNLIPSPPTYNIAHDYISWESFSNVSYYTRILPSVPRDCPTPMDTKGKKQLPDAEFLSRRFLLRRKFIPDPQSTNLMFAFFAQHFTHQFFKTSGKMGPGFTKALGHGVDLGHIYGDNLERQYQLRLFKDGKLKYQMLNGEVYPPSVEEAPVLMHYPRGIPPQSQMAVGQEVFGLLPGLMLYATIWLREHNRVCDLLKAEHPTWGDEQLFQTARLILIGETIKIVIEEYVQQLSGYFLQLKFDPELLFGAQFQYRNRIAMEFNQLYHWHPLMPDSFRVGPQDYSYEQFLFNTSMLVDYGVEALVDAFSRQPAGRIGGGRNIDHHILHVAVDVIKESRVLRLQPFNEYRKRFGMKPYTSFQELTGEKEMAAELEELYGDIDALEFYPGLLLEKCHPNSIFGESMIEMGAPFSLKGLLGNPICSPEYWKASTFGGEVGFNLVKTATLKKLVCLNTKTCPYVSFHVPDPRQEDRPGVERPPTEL
How it was run: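 Commercial COX (ovine COX-1/human COX-2) inhibitor screening kit. PGH2 formed by COX is reduced by SnCl2 to PGF2α, which is quantified by ELISA absorbance. IC50 by linear regression. Mean ± SE of at least three experiments.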

[2] = target: T2, Aldo-keto reductase family 1 member C3 (Homo sapiens, UniProt P42330); assay: Inhibition of AKR1C3 (unknown origin) using S-tetralol as substrate in presence of NADP+ by fluorimtery
T2 sequence (P42330 whole entry): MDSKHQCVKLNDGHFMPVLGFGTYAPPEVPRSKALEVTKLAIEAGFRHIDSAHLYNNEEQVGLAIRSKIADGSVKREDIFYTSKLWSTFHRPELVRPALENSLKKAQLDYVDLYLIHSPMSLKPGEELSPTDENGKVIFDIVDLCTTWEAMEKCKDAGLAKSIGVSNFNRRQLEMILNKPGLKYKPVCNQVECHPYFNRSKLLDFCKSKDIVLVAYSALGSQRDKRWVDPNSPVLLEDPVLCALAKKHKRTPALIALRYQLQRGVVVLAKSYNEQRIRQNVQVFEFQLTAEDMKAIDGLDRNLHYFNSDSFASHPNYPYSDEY
How it was run: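 Purified recombinant enzyme (GST-tagged, glutathione-sepharose purified, thrombin-cleaved) with S-tetralol in 100 mM phosphate pH 7, 200 µM NADP+, 10% ethanol. […] NADPH formation followed fluorimetrically (ex 340/em 460 nm) at 37 °C. IC50 from initial velocities versus solvent controls; means of two experiments in triplicate.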

CWR22R [3] = assay: Antiproliferative activity against human 22Rv1 cells after 72 hrs by sulforhodamine B colorimetric proliferation assay; format: functional, cell-based; settings: 22Rv1, 72 h
How it was run: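 22RV1 castration-resistant prostate cells were seeded at 10,000 cells/well in RPMI with 10% charcoal-stripped serum and allowed to adhere for 24 h at 37 °C, 5% CO2. Inhibitor dilutions in ethanol were added in triplicate for 72 h, with ethanol-matched controls (max 1% v/v). Growth was read by SRB and given as %T/C (treated/control OD). Means of two experiments, each in triplicate.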

[4] = target: T2, Aldo-keto reductase family 1 member C3; assay: Inhibition of recombinant human AKR1C3 expressed in Escherichia coli BL21 (DE) using [14C]androstenedione as substrate in presence of NADPH generating system
How it was run: (§1)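 E. coli expressing AKR1C3, unlysed, suspended in 100 mM phosphate pH 6.6 (~15 µg protein). Incubated with [14C]androstenedione (6×10^-4 µCi), Tween 80 0.1 mg/mL, 1 mM ATP, 1 mM MgCl2 and NADPH-generating system (1 mM NADP+, 3 mM glucose-6-phosphate, 3 U G6PDH) for 30 min at 30 °C with shaking. Conversion to testosterone quantified by radioactivity scanning of TLC.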

CWR22R [5] = assay: Antiproliferative activity against human 22Rv1 cells at 20 uM after 72 hrs by sulforhodamine B colorimetric proliferation assay; format: functional, cell-based
[6] = target: T3, Aldo-keto reductase family 1 member C3 (Homo sapiens) (UniProt P42330); assay: Inhibition of recombinant human AKR1C3 expressed in Escherichia coli BL21 […] at 50 uM using [14C]androstenedione as substrate in presence of NADPH generating system; how it was run: as §1
T3 sequence (whole entry): T2 sequence (P42330 whole entry)

[7] = target: T4, Aldo-keto reductase family 1 member C2 (Homo sapiens, UniProt P52895); assay: Inhibition of AKR1C2 (unknown origin) using S-tetralol as substrate by fluorimtery
T4 sequence (P52895 whole entry): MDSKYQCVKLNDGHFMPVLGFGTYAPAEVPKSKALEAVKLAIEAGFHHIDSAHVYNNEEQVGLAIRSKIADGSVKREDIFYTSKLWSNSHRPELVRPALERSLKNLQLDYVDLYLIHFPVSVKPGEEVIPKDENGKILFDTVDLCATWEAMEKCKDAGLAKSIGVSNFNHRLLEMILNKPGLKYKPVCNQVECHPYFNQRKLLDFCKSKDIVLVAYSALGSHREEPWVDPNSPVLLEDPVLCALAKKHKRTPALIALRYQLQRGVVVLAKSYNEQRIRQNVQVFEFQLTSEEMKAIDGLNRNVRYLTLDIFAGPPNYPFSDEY
How it was run: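 Purified recombinant enzyme (GST-tagged, glutathione-sepharose purified, thrombin-cleaved) with S-tetralol in 100 mM phosphate pH 7, 200 µM NADP+, 10% ethanol. IC50 from initial velocities versus solvent controls; means of two experiments in triplicate.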

[8] = target: T5, Prostaglandin G/H synthase 1 (Ovis aries) (UniProt P05979); assay: Inhibition of ovine COX1 assessed as reduction in PGF2alpha production at 100 uM by ELISA
T5 sequence (whole entry): T1 sequence (P05979 whole entry)

[9] = Selectivity index, ratio of IC50 for ovine COX1 to IC50 for AKR1C3 (unknown origin)
Homo sapiens [10] = species: Homo sapiens; assay: Selectivity index, ratio of IC50 for human COX2 to IC50 for AKR1C3 (unknown origin)
Homo sapiens [11] = species: Homo sapiens; assay: Selectivity index, ratio of IC50 for AKR1C2 (unknown origin) to IC50 for AKR1C3 (unknown origin)
[12] = target: Prostaglandin G/H synthase 2 (Homo sapiens) (UniProt P35354); assay: Inhibition of human COX2 assessed as reduction in PGF2alpha production at 100 uM by ELISA
Prostaglandin G/H synthase 2 (Homo sapiens), sequence (P35354 whole entry, looked up): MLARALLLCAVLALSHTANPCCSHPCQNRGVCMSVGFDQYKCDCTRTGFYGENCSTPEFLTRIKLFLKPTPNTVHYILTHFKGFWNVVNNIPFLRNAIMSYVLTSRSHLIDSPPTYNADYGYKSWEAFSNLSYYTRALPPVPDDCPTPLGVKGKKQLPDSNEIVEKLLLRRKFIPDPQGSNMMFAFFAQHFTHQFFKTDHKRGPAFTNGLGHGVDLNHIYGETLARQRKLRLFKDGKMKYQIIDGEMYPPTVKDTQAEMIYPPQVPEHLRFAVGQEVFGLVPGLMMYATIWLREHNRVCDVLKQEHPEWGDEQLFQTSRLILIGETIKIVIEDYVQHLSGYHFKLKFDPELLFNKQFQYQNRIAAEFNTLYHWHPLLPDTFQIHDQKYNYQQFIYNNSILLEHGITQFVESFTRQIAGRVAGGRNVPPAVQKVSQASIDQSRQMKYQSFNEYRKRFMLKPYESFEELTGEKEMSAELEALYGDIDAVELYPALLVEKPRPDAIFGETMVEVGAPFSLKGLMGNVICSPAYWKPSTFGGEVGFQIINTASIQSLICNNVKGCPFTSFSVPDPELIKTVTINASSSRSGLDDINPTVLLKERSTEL

CWR22R [13] = assay: Antiproliferative activity against human 22Rv1 cells at 10 uM after 72 hrs by sulforhodamine B colorimetric proliferation assay; format: functional, cell-based
CWR22R [14] = assay: Antiproliferative activity against human 22Rv1 cells at 60 uM after 72 hrs by sulforhodamine B colorimetric proliferation assay; format: functional, cell-based
CWR22R [15] = assay: Synergistic antiproliferative activity against human 22Rv1 cells at 60 uM after 72 hrs in presence of 20 uM enzalutamide by sulforhodamine B colorimetric proliferation assay; format: functional
How it was run: (§2)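 Co-treatment by SRB assay: 22RV1 cells in RPMI with 10% charcoal-stripped serum, given 60 µM inhibitor with or without 10 µM abiraterone or 20 µM enzalutamide for 72 h. Growth expressed as % T/C (mean OD treated/control ×100). Means of two experiments in triplicate.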

CWR22R [16] = assay: Inhibition of AKR1C3-mediated testosterone production in human 22Rv1 cells after 1 hr in presence of androstenedione by ELISA; format: functional, cell-based
How it was run: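 22RV1 cells seeded at 30,000/well in RPMI with 10% charcoal-stripped serum, 24 h. Inhibitor added at four concentrations for 1 h, then 28 nM androstenedione, further 24 h. Supernatant testosterone measured by ELISA at 405 nm against a standard curve, corrected for androstenedione cross-reactivity. Means of two experiments in triplicate.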

CWR22R [17] = assay: Synergistic antiproliferative activity against human 22Rv1 cells at 60 uM after 72 hrs in presence of 10 uM abiraterone by sulforhodamine B colorimetric proliferation assay; format: functional; how it was run: as §2
CWR22R [18] = assay: Inhibition of AKR1C3-mediated testosterone production in human 22Rv1 cells at 100 uM after 1 hr in presence of androstenedione by ELISA; format: functional; settings: 22Rv1, 1 h

O=C(O)c1ccccc1Nc1cccc(C(F)(F)F)c1 [FLUFENAMIC ACID]
IC50 [1]: 14 µM | IC50 [2]: 0.44 µM | IC50 (CWR22R [3]): 115 µM | IC50 [4]: 8.63 µM

CNC(=O)c1ccc(N2C(=S)N(c3ccc(C#N)c(C(F)(F)F)c3)C(=O)C2(C)C)cc1F
Activity (CWR22R [5]): inactive

O=C(Nc1cccc(C(F)(F)F)c1)c1nonc1O
inhibition [6]: 35.4% | IC50 [4]: > 50 µM

O=C(Nc1cccc(C(F)(F)F)c1)c1c(O)nnn1Cc1ccccc1
IC50 [1]: > 100 µM | IC50 [7]: 62.9 µM | IC50 [2]: 0.48 µM | inhibition [8]: 15% | Ratio IC50 [9]: > 208 | IC50 (CWR22R [3]): 67.1 µM | Ratio IC50 (Homo sapiens [10]): > 208 | Ratio IC50 (Homo sapiens [11]): 131 | IC50 [4]: 10.2 µM | inhibition [12]: 7.5%

C[C@]12CC[C@H](O)CC1=CC[C@@H]1[C@@H]2CC[C@]2(C)C(c3cccnc3)=CC[C@@H]12
Activity (CWR22R [13]): inactive

O=C(Nc1cccc(C(F)(F)F)c1)c1c(O)nnn1CC1CC1
IC50 [1]: > 100 µM | IC50 [7]: 70.6 µM | IC50 [2]: 1.6 µM | inhibition [8]: 17% | Ratio IC50 [9]: > 63 | Ratio IC50 (Homo sapiens [10]): > 63 | Ratio IC50 (Homo sapiens [11]): 44 | IC50 [4]: 13.2 µM | inhibition [12]: 9.6%

O=C(Nc1cccc(C(F)(F)F)c1)c1nsnc1O
inhibition [6]: 47.2% | IC50 [4]: ≥ 50 µM

Cn1nnc(O)c1C(=O)Nc1cccc(C(F)(F)F)c1
IC50 [4]: 32.8 µM

COc1ccc(Cn2nnc(O)c2C(=O)Nc2cccc(C(F)(F)F)c2)cc1
IC50 [1]: > 100 µM | IC50 [7]: 73.2 µM | IC50 [2]: 0.31 µM | Activity (CWR22R [14]): inactive | Activity (CWR22R [15]): 50% | inhibition [8]: 0% | Ratio IC50 [9]: > 322 | IC50 (CWR22R [3]): 81.4 µM | Ratio IC50 (Homo sapiens [10]): > 322 | inhibition (CWR22R [16]): Dose-dependent effect | Ratio IC50 (Homo sapiens [11]): 236 | IC50 [4]: 3.56 µM | Activity (CWR22R [17]): 45% | inhibition at 100 µM (CWR22R [18]): 50% | inhibition [12]: 12%

O=C(Nc1cccc(C(F)(F)F)c1)c1nn(CC2CC2)nc1O
inhibition [6]: 5.35% | IC50 [4]: > 50 µM

Cn1nc(O)c(C(=O)Nc2cccc(C(F)(F)F)c2)n1
inhibition [6]: 18.5% | IC50 [4]: > 50 µM
